In ChEMBL document CHEMBL3351568, “2-Aminobenzoxazole ligands of the hepatitis C virus internal ribosome entry site” (Bioorg Med Chem Lett, 2014):

Biological target: Internal ribosome entry site (IRES)
Experiment: Binding affinity to HCV cyanine dye-labeled IRES subdomain 2a RNA by FRET assay in presence of tRNA
Set-up: species or system Hepacivirus hominis
Procedure, shortened: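 IRES subdomain IIa RNA target binding by FRET, following a previously described method. Compounds were titrated in triplicate experiments, and the data were averaged. EC50 came from fitting a single-site binding dose-response curve to the averaged data.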

SMILES	EC50
CN(C)CCCNc1nc2cc(N)ccc2o1	52 µM
CN(C)CCCNc1nc2cccc(N)c2o1	31 µM
Nc1nc2ccc(NCc3ccccc3)cc2o1	27 µM
Nc1ccc2nc(NCCCN3CCOCC3)oc2c1	43 µM
Nc1ccc2nc(NCCCN3CCCCC3)oc2c1	47 µM
CN(C)CCCNc1nc2ccc(N)cc2o1	120 µM
CN(C)CCNc1nc2ccc(N)cc2o1	500 µM
Nc1nc2ccc(Nc3ccccc3)cc2o1	90 µM

Continued, values first:

EC50	SMILES
600 µM	CN(CCC(=O)N(C)C)Cc1cccc2nc(N)oc12
63 µM	CN(C)CCCNc1ccc2nc(NCCCN(C)C)oc2c1
190 µM	CN(C)CCN(C)Cc1cccc2nc(N)oc12
88 µM	Nc1ccc2nc(NCCN3CCCCC3)oc2c1
110 µM	CN(C)CCCNc1nc2ccccc2o1
25 µM	CN(C)CCCNc1ccc2nc(N)oc2c1
